Values after ≈ are worked out from the molar mass of the structure shown.
Assays:
Mycobacterium kansasii [1] = assay: In vitro activity against Mycobacterium. kansasii (strain type-SWK).at pH 6.6; assay type: functional
Procedure, shortened: (§1)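 MIC for pyrazinamide-resistant isolate SWK by agar dilution in Middlebrook 7H10 with 10% OADC at pH 6.6. Serial 2-fold dilutions run 200–3.12 µg/mL in compartmented plates prepared 24–48 h in advance and stored at 4 °C. A drug-free control is included. Plates were held at 37 °C for 4 weeks. The endpoint is 99% (2 log) inhibition of growth.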

[2] = tested on: Mycobacterium tuberculosis; assay: In vitro activity against Mycobacterium. tuberculosis (strain type-H37Rv) at pH 5.8; assay type: functional
Mycobacterium kansasii [3] = assay: In vitro activity against Mycobacterium. kansasii (strain type-SWK).at pH 5.8; assay type: functional
Procedure, shortened: (§2)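 Pyrazinamide-resistant isolate SWK tested on Middlebrook 7H10 agar plus 10% OADC adjusted to pH 5.8. Compartmented plates hold 2-fold dilutions from 200 to 3.12 µg/mL, prepared 24–48 h before use and kept at 4 °C, with a drug-free compartment. Incubation was 37 °C for 4 weeks. MIC is the lowest level causing 99% (2 log) growth inhibition.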

[4] = tested on: Mycobacterium tuberculosis; assay: In vitro activity against Mycobacterium. tuberculosis (strain type-ATCC 35828)at pH 6.6; assay type: functional
Procedure, shortened: (§3)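 Twofold serial dilutions (200–3.12 µg/mL) in 7H10 agar with 10% OADC enrichment at pH 6.6, in compartmented plates. Plates were stored at 4 °C and used within 24–48 h. A no-drug compartment served as control for each isolate. Plates were incubated for 4 weeks at 37 °C. MIC was the lowest concentration giving 99% (2 log) growth inhibition.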

[5] = tested on: Mycobacterium tuberculosis; assay: In vitro activity against Mycobacterium. tuberculosis (strain type-BUR)at pH 6.6; assay type: functional; procedure, shortened: as §3
[6] = tested on: Mycobacterium tuberculosis; assay: In vitro activity against Mycobacterium. tuberculosis (strain type-ATCC 35828)at pH 5.8; assay type: functional
Procedure, shortened: (§4)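 Middlebrook 7H10 agar plus 10% OADC at pH 5.8 in compartmented plates, with serial twofold dilutions from 200 to 3.12 µg/mL. Plates were prepared 24–48 h before use and stored at 4 °C. A drug-free compartment was included per isolate. Incubation was 37 °C for 4 weeks. MIC was the lowest level producing 99% (2 log) inhibition of growth.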

[7] = tested on: Mycobacterium tuberculosis; assay: In vitro activity against Mycobacterium. tuberculosis (strain type-BUR)at pH 5.8; assay type: functional
[8] = tested on: Mycobacterium tuberculosis; assay: In vitro activity against Mycobacterium. tuberculosis (strain type-H37Rv) at pH 6.6; assay type: functional
[9] = tested on: Mycobacterium tuberculosis; assay: In vitro activity against Mycobacterium strain ING (Mycobacterium tuberculosis); assay type: functional
Procedure, shortened: (§5)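 Agar dilution in compartmented plates of Middlebrook 7H10 agar with 10% OADC, adjusted to pH 5.8 or pH 6.6. Twofold compound dilutions spanned 200–3.12 µg/mL. Plates were made 24–48 h ahead and held at 4 °C. MIC (µg/mL) was the lowest concentration giving 99% (2 log) growth inhibition.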

[10] = tested on: Mycobacterium tuberculosis; assay: (§6) In vitro activity against Mycobacterium strain GLA (Mycobacterium tuberculosis)
[11] = tested on: Mycobacterium tuberculosis; assay: In vitro activity against Mycobacterium strain DUB (Mycobacterium tuberculosis); assay type: functional
[12] = tested on: Mycobacterium tuberculosis; assay: In vitro activity against Mycobacterium strain BAK (Mycobacterium tuberculosis); assay type: functional
Mycobacterium kansasii [13] = assay: In vitro activity against Mycobacterium. kansasii (strain type-SWK)at pH 5.8; assay type: functional; procedure, shortened: as §2
[14] = tested on: Mycobacterium tuberculosis; assay: In vitro activity against Mycobacterium strain LEL (Mycobacterium tuberculosis); assay type: functional
[15] = tested on: Mycobacterium tuberculosis; assay: (§7) In vitro activity against Mycobacterium strain DOU (Mycobacterium tuberculosis); assay type: functional; procedure, shortened: as §5
Mycobacterium kansasii [16] = assay: In vitro activity against Mycobacterium strain SWK (Mycobacterium kansasii); assay type: functional
Procedure, shortened: (§8)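 Agar dilution MIC against pyrazinamide-resistant clinical isolates on Middlebrook 7H10 agar with 10% OADC at pH 5.8 or pH 6.6. Serial 2-fold dilutions span 200–3.12 µg/mL in compartmented plates made 24–48 h ahead and stored at 4 °C. Each isolate has a drug-free control. Plates were incubated at 37 °C for 4 weeks. MIC is the lowest concentration giving 99% (2 log) growth inhibition.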

[17] = tested on: Mycobacterium tuberculosis; assay: In vitro activity against Mycobacterium strain ATCC 35828 (Mycobacterium tuberculosis); assay type: functional; procedure, shortened: as §5
[18] = tested on: Mycobacterium tuberculosis; assay: In vitro activity against Mycobacterium strain DOL (Mycobacterium tuberculosis); assay type: functional; settings: Mycobacterium tuberculosis; read-out: MIC
[19] = tested on: Mycobacterium tuberculosis; assay: In vitro activity against Mycobacterium strain MCQ (Mycobacterium tuberculosis); assay type: functional; procedure, shortened: as §5
Mycobacterium kansasii [20] = assay: In vitro activity against Mycobacterium. kansasii (strain type-SWK)at pH 6.6; assay type: functional; procedure, shortened: as §1
[21] = tested on: Mycobacterium tuberculosis; assay: In vitro activity against Mycobacterium strain WOO (Mycobacterium tuberculosis); assay type: functional; procedure, shortened: as §5
[22] = tested on: Mycobacterium tuberculosis; assay: In vitro activity against Mycobacterium strain BUR (Mycobacterium tuberculosis); assay type: functional; procedure, shortened: as §5
[23] = tested on: Mycobacterium tuberculosis; assay: In vitro activity against Mycobacterium strain CES (Mycobacterium tuberculosis); assay type: functional; procedure, shortened: as §5
[24] = tested on: Mycobacterium tuberculosis; assay: In vitro activity against Mycobacterium strain SMA (Mycobacterium tuberculosis); assay type: functional
Mycobacterium kansasii [25] = assay: In vitro activity against Mycobacterium strain SCH (Mycobacterium kansasii); assay type: functional; procedure, shortened: as §8
[26] = tested on: Mycobacterium tuberculosis; assay: In vitro inhibitory activity against Mycobacterium tuberculosis (strain type-BUR) at pH 5.8
Mycobacterium kansasii [27] = assay: In vitro activity inhibitory against Mycobacterium. kansasii (strain type-SWK) at pH 5.8; assay type: functional; procedure, shortened: as §2
[28] = tested on: Mycobacterium tuberculosis; assay: In vitro inhibitory activity against Mycobacterium strain LEL (Mycobacterium tuberculosis); assay type: functional; procedure, shortened: as §5
[29] = tested on: Mycobacterium tuberculosis; assay: In vitro inhibitory activity against Mycobacterium strain BUR (Mycobacterium tuberculosis)
[30] = tested on: Mycobacterium tuberculosis; assay: In vitro activity against Mycobacterium strains on SMA (Mycobacterium tuberculosis)
[31] = tested on: Mycobacterium tuberculosis; assay: In vitro inhibitory activity against Mycobacterium tuberculosis (strain type-H37Rv) at pH 5.8; assay type: functional; procedure, shortened: as §4
[32] = tested on: Mycobacterium tuberculosis; assay: In vitro inhibitory activity against Mycobacterium strain DUB (Mycobacterium tuberculosis)
[33] = tested on: Mycobacterium tuberculosis; assay: In vitro inhibitory activity against Mycobacterium tuberculosis (strain type-ATCC 35828) at pH 5.8; assay type: functional; procedure, shortened: as §4
Mycobacterium kansasii [34] = assay: In vitro inhibitory activity inhibitory against Mycobacterium. kansasii (strain type-SWK) at pH 6.6; assay type: functional; procedure, shortened: as §1
[35] = tested on: Mycobacterium tuberculosis; assay: as §7
[36] = tested on: Mycobacterium tuberculosis; assay: In vitro inhibitory activity against Mycobacterium strains on BAK (Mycobacterium tuberculosis)
[37] = tested on: Mycobacterium tuberculosis; assay: In vitro inhibitory activity against Mycobacterium strain MCQ (Mycobacterium tuberculosis)
[38] = tested on: Mycobacterium tuberculosis; assay: In vitro inhibitory activity against Mycobacterium tuberculosis (strain type-ATCC 35828)at pH 6.6; assay type: functional; procedure, shortened: as §3
[39] = tested on: Mycobacterium tuberculosis; assay: In vitro inhibitory activity against Mycobacterium strain ING (Mycobacterium tuberculosis); assay type: functional; procedure, shortened: as §5
[40] = tested on: Mycobacterium tuberculosis; assay: In vitro inhibitory activity against Mycobacterium strain GLA (Mycobacterium tuberculosis); assay type: functional; procedure, shortened: as §5
[41] = tested on: Mycobacterium tuberculosis; assay: In vitro inhibitory activity against Mycobacterium tuberculosis (strain type-BUR) at pH 6.6; assay type: functional; procedure, shortened: as §3
[42] = tested on: Mycobacterium tuberculosis; assay: In vitro activity against Mycobacterium strains on DOL (Mycobacterium tuberculosis)
[43] = tested on: Mycobacterium tuberculosis; assay: In vitro inhibitory activity against Mycobacterium strain WOO (Mycobacterium tuberculosis)
[44] = tested on: Mycobacterium tuberculosis; assay: In vitro inhibitory activity against Mycobacterium tuberculosis (strain type-H37Rv) at pH 6.6; assay type: functional
[45] = tested on: Mycobacterium tuberculosis; assay: as §6; assay type: functional
[46] = Mycobacterium tuberculosis, read-out: MIC

SMILES	MIC (Mycobacterium kansasii [1]) [µg/mL]	MIC [2, 46] [µg/mL]	MIC (Mycobacterium kansasii [3]) [µg/mL]	MIC [4] [µg/mL]	MIC [6] [µg/mL]	MIC [9] [µg/mL]	MIC [15] [µg/mL]	MIC (Mycobacterium kansasii [16]) [µg/mL]	MIC [17] [µg/mL]	MIC [18] [µg/mL]	MIC [19] [µg/mL]	MIC [22] [µg/mL]	MIC [23] [µg/mL]	MIC (Mycobacterium kansasii [25]) [µg/mL]	further results
O=C(Oc1ccc(-c2ccccc2)cc1)c1cnccn1	100 (≈ 362 µM)	6.25 (≈ 22.6 µM)	25 (≈ 90.5 µM)	100 (≈ 362 µM)	25 (≈ 90.5 µM)										MIC [5]: 50 µg/mL (≈ 181 µM)
C=CCOC(=O)c1cnccn1		< 3.12		200 (≈ 1220 µM)	6.25 (≈ 38.1 µM)	3.12 (≈ 19 µM)	3.12 (≈ 19 µM)	6.25 (≈ 38.1 µM)	6.25 (≈ 38.1 µM)	< 3.12	< 3.12	6.25 (≈ 38.1 µM)	< 3.12	6.25 (≈ 38.1 µM)	MIC [7]: 6.25 µg/mL (≈ 38.1 µM); MIC [8, 46]: 200 µg/mL (≈ 1220 µM); MIC [10]: 6.25 µg/mL (≈ 38.1 µM); MIC [11]: 6.25 µg/mL (≈ 38.1 µM); MIC [12, 46]: 3.12 µg/mL (≈ 19 µM); MIC (Mycobacterium kansasii [13]): < 3.12 µg/mL; MIC [14]: 3.12 µg/mL (≈ 19 µM); MIC (Mycobacterium kansasii [20]): 12.5 µg/mL (≈ 76.1 µM); MIC [21]: 6.25 µg/mL (≈ 38.1 µM); MIC [24]: 3.12 µg/mL (≈ 19 µM)
O=C(Oc1c(F)c(F)c(F)c(F)c1F)c1cnccn1	> 200	12.5 (≈ 43.1 µM)	25 (≈ 86.2 µM)	100 (≈ 345 µM)	12.5 (≈ 43.1 µM)										MIC [8, 46]: 100 µg/mL (≈ 345 µM)
NC(=O)c1cnccn1 [PYRAZINAMIDE]								> 200	> 200					> 200	MIC [26]: 25 µg/mL (≈ 203 µM); MIC (Mycobacterium kansasii [27]): > 200 µg/mL; MIC [28]: > 200 µg/mL; MIC [29]: 25 µg/mL (≈ 203 µM); MIC [30]: 50 µg/mL (≈ 406 µM); MIC [31]: 12.5 µg/mL (≈ 102 µM); MIC [32]: 50 µg/mL (≈ 406 µM); MIC [33]: > 200 µg/mL; MIC (Mycobacterium kansasii [34]): > 200 µg/mL; MIC [35]: 25 µg/mL (≈ 203 µM); MIC [36]: 50 µg/mL (≈ 406 µM); MIC [37]: 25 µg/mL (≈ 203 µM); MIC [38]: > 200 µg/mL; MIC [39]: 12.5 µg/mL (≈ 102 µM); MIC [40]: 12.5 µg/mL (≈ 102 µM); MIC [41]: 200 µg/mL (≈ 1620 µM); MIC [42]: 25 µg/mL (≈ 203 µM); MIC [43]: 50 µg/mL (≈ 406 µM); MIC [44]: >200 µg/mL
CCCOC(=O)c1cnccn1	12.5 (≈ 75.2 µM)	< 3.12	< 3.12	25 (≈ 150 µM)	6.25 (≈ 37.6 µM)	< 3.12	< 3.12	6.25 (≈ 37.6 µM)	6.25 (≈ 37.6 µM)	< 3.12	< 3.12	< 3.12	< 3.12	12.5 (≈ 75.2 µM)	MIC [7, 46]: < 3.12 µg/mL; MIC [8]: 25 µg/mL (≈ 150 µM); MIC [11, 46]: < 3.12 µg/mL; MIC [12, 46]: < 3.12 µg/mL; MIC [14, 46]: 6.25 µg/mL (≈ 37.6 µM); MIC [45]: 6.25 µg/mL (≈ 37.6 µM); MIC [24, 46]: < 3.12 µg/mL
O=C(OC(C(F)(F)F)C(F)(F)F)c1cnccn1					200 (≈ 730 µM)										MIC [7, 46]: 100 µg/mL (≈ 365 µM)
Cc1ccc(OC(=O)c2cnccn2)cc1				200 (≈ 934 µM)	12.5 (≈ 58.4 µM)	25 (≈ 117 µM)	12.5 (≈ 58.4 µM)	12.5 (≈ 58.4 µM)	12.5 (≈ 58.4 µM)	6.25 (≈ 29.2 µM)	6.25 (≈ 29.2 µM)	12.5 (≈ 58.4 µM)	12.5 (≈ 58.4 µM)	12.5 (≈ 58.4 µM)	MIC [7]: 12.5 µg/mL (≈ 58.4 µM); MIC [2]: 12.5 µg/mL (≈ 58.4 µM); MIC [8]: 25 µg/mL (≈ 117 µM); MIC [11, 46]: 25 µg/mL (≈ 117 µM); MIC [5]: 100 µg/mL (≈ 467 µM); MIC [12]: 12.5 µg/mL (≈ 58.4 µM); MIC (Mycobacterium kansasii [13]): 12.5 µg/mL (≈ 58.4 µM); MIC [14]: 12.5 µg/mL (≈ 58.4 µM); MIC (Mycobacterium kansasii [20]): 200 µg/mL (≈ 934 µM); MIC [21]: 25 µg/mL (≈ 117 µM); MIC [45]: 6.25 µg/mL (≈ 29.2 µM); MIC [24, 46]: 25 µg/mL (≈ 117 µM)

Source: ChEMBL document CHEMBL1125418, “Antimycobacterial activity of a series of pyrazinoic acid esters” (1992)
